Laboratory results taken from ChEMBL document CHEMBL4699638, “A Multipronged Approach Establishes Covalent Modification of β-Tubulin as the Mode of Action of Benzamide Anti-cancer Toxins” (J Med Chem, 2020).
The source made the active and inactive calls. The calls are words filed in the database; no cut-off is given here.

Key:
[1] = (§1) Anticancer activity against mouse 319N1 cells assessed as reduction in cell viability measured after 72 hrs by celltiter-glo assay; format: functional, cell-based; settings: 319N1, 72 h
Method in brief: (§2)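 Cells seeded in duplicate at 10,000 per well in DMEM with 5% FBS and incubated overnight. Compounds were then added as a 10-point dose response. After 72 h, viability was read by CellTiter-Glo luminescence, with the reagent diluted 1:1 in PBS/1% Triton-X. Values were normalized to DMSO-treated cells and IC50 was derived from curve fitting.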

319N1 [2] = test: as §1; format: functional, cell-based; method in brief: as §2
518T2 [3] = test: Binding affinity to beta-tubulin in mouse 518T2 cells at 0.1 to 50 uM measured after 1.5 hrs using Alexa Fluor 532 dye by copper-mediated click reaction based SDS PAGE analysis; format: cell-based; settings: dose microM 0.1-50, time 1.5 hrs
Method in brief: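 Competition assay in 518T2 cells (1 million per well, DMEM with 5% FBS). Test analogs in DMSO were dispensed first at 100 nM to 50 μM and the cells plated onto them. The next day, alkyne probe (5 μM) was added for 1.5 h at 37 °C. Lysis was in 1% SDS HEPES buffer, followed by a click reaction with fluorescent azide, SDS-PAGE, and EC50 from displacement of the p50 band.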

518T2 [4] = test: Binding affinity to beta-tubulin in mouse 518T2 cells at 0.05 to 50 uM measured after 1.5 hrs using Alexa Fluor 532 dye by copper-mediated click reaction based SDS PAGE analysis; format: cell-based; settings: dose microM 0.05-50, time 1.5 hrs
Method in brief: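 518T2 cells were plated at 1 million per well in DMEM with 5% FBS. The next day, alkyne probe in DMSO was added at 50 nM to 50 μM for 1.5 h at 37 °C in 5% CO2. Cells were washed, lysed in 1% SDS buffer (50 mM HEPES pH 7.4, 10 mM KCl, 2 mM MgCl2, benzonase), click-reacted with Alexa Fluor 532 azide and resolved by SDS-PAGE fluorescence.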

518T2 [5] = test: Binding affinity to beta-tubulin in mouse 518T2 cells measured after 1.5 hrs using diazo biotin azide dye by silver staining based based SDS PAGE analysis; format: cell-based
Method in brief: (§3)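 518T2 cells were grown at large scale (100 mg protein per condition) and treated with covalent or non-covalent alkyne probe. Lysates were clicked to 100 μM diazo biotin azide, acetone-precipitated, resolubilized in 4% SDS/PBS, and captured on streptavidin beads for 1 h at 25 °C. Eluates were run on silver-stained SDS-PAGE or analyzed by nano-LC-MS/MS (Orbitrap, HCD). Peptide abundance was normalized to the non-covalent probe sample.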

518T2 [6] = test: Binding affinity to beta-tubulin in mouse 518T2 cells measured after 1.5 hrs using Alexa Fluor 532 dye by copper-mediated click reaction based SDS PAGE analysis; format: cell-based
Method in brief: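 Competition format in 518T2 murine SCLC cells, 1 million per well in DMEM with 5% FBS. Analogs in DMSO (100 nM to 50 μM) were dispensed first and cells plated onto them. Next day alkyne probe 24 (5 μM) was added for 1.5 h at 37 °C, 5% CO2. EC50 was taken from displacement of the 50 kDa band.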

[7] = (§4) Anticancer activity against mouse 319N1 clone C cells assessed as reduction in cell viability measured after 72 hrs by celltiter-glo assay; format: functional, cell-based; settings: 319N1, 72 h; method in brief: as §2
[8] = target: Tubulin beta-5 chain (Mus musculus) (UniProt P99024); test: Binding affinity to beta5-tubulin in mouse 518T2 cells measured after 1.5 hrs by LC-MS/MS analysis; format: cell-based; method in brief: as §3
[9] = target: Tubulin beta-5 chain (Mus musculus) (UniProt P99024); test: Binding affinity to beta5-tubulin (217 to 241 residues) in mouse 518T2 cells measured after 1.5 hrs by LC-MS/MS analysis; format: cell-based; method in brief: as §3
518T2 [10] = test: Cell cycle arrest in mouse 518T2 cells assessed as increase in accumulation at G2/M-phase at 300 nM measured after 24 hrs by propidium iodide staining based flow cytometry; format: functional
Method in brief: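 518T2 murine SCLC cells were exposed for 24 h to compound (300 nM) or DMSO vehicle. Cell cycle distribution was then read by flow cytometry.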

[11] = target: Tubulin beta-3 chain (Homo sapiens) (UniProt Q13509); test: Binding affinity to recombinant human C-terminal His-tagged beta3-tubulin expressed in insect cells assessed as reduction in microtubule growth measured up to 30 mins by microscopic analysis; settings: dose microM 1-10, time min <=30
Method in brief: (§5)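 Human αβ-tubulin (TUBA1B plus TUBB3 with cleavable C-terminal His-tag) was expressed in Tni insect cells. It was purified by Ni-affinity, TEV cleavage and anion exchange, then kept in BRB80 with 50 μM GTP. Growth was measured by DIC time-lapse at 30 °C on GMPCPP seeds in 144 mM PIPES pH 6.9 buffer with 1 mM GTP and 4% DMSO, over about 30 min. Compound was tested at 1, 5 and 10 μM; growth rates were measured per microtubule over two trials.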

[12] = target: Tubulin beta-3 chain (Homo sapiens) (UniProt Q13509); test: Binding affinity to recombinant human C-terminal His-tagged beta3-tubulin expressed in insect cells assessed as reduction in microtubule growth by measuring microtubule growth rate at 1 uM measured up to 30 mins by microscopic analysis (reference value: 0.83 micrometer/min); settings: time min <=30; method in brief: as §5
[13] = target: Tubulin beta-3 chain (Homo sapiens) (UniProt Q13509); test: Binding affinity to recombinant human C-terminal His-tagged beta3-tubulin expressed in insect cells assessed as reduction in microtubule growth by measuring microtubule growth rate at 10 uM measured up to 30 mins by microscopic analysis (reference value: 0.83 micrometer/min); settings: time min <=30; method in brief: as §5
Bos taurus [14] = species: Bos taurus; test: Binding affinity to bovine brain beta-tubulin assessed as reduction in microtubule growth at 0.5 uM measured up to 30 mins by microscopic analysis; format: tissue-based; settings: time min <=30
Method in brief: (§6)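 Microtubule growth from brain tubulin was imaged by time-lapse DIC microscopy at 30 °C on biotinylated GMPCPP seeds bound to neutravidin coverslips. Frames were taken every 50 ms and averaged in batches of 30; recordings ran about 30 min. Growth rates were quantified per microtubule.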

Bos taurus [15] = species: Bos taurus; test: Binding affinity to bovine brain beta-tubulin assessed as reduction in microtubule growth at 1 uM measured up to 30 mins by microscopic analysis relative to control; set-up: scale not given: the % may be the effect or the level left; settings: time min <=30; method in brief: as §6
[16] = target: Tubulin beta-3 chain (Homo sapiens) (UniProt Q13509); test: Binding affinity to recombinant human C-terminal His-tagged beta3-tubulin expressed in insect cells assessed as reduction in microtubule growth up to 10 uM measured up to 30 mins by microscopic analysis; settings: dose microM <=10, time min <=30; method in brief: as §5
518T2 [17] = test: Inhibition of colony formation in mouse 518T2 cells harboring Tubb5 T238A mutant at 400 nM measured after 2 weeks by crystal violet staining based assay; format: functional, cell-based
Method in brief: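 518T2 cells were transfected with Cas9-sgRNA complexes targeting Tubb5 plus an oligonucleotide repair template encoding T238A, or a sham control. They were selected with compound at 400 nM for 2 weeks, and the plates were then stained with crystal violet to visualize resistant colonies.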

319N1 [18] = test: Anticancer activity against Msh2-deficient mouse 319N1 cells assessed as reduction in cell viability measured after 72 hrs by celltiter-glo assay; format: functional, cell-based; method in brief: as §2
319N1 [19] = test: Anticancer activity against mouse 319N1 clone A cells assessed as reduction in cell viability measured after 72 hrs by celltiter-glo assay; format: functional, cell-based; method in brief: as §2
319N1 [20] = test: Anticancer activity against mouse 319N1 clone B cells assessed as reduction in cell viability measured after 72 hrs by celltiter-glo assay; format: functional, cell-based; method in brief: as §2
319N1 [21] = test: as §4; format: functional, cell-based; method in brief: as §2
319N1 [22] = test: Anticancer activity against mouse 319N1 clone D cells assessed as reduction in cell viability measured after 72 hrs by celltiter-glo assay; format: functional, cell-based; method in brief: as §2
319N1 [23] = test: Anticancer activity against mouse 319N1 clone E cells assessed as reduction in cell viability measured after 72 hrs by celltiter-glo assay; format: functional, cell-based; method in brief: as §2

Chain of Tubulin beta-3 chain (Homo sapiens) (Q13509 whole entry): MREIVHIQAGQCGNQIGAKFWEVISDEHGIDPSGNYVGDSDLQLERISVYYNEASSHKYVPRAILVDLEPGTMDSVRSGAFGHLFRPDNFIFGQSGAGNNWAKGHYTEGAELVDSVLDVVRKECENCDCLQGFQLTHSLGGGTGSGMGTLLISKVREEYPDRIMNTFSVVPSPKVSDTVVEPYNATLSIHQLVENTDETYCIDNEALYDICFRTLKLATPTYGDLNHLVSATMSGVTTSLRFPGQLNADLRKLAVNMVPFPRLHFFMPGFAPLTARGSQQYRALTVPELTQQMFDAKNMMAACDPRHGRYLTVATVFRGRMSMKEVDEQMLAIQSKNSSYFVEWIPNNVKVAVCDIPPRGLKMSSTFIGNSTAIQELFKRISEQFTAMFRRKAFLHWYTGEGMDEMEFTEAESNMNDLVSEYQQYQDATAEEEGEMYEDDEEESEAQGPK
Chain of Tubulin beta-5 chain (Mus musculus) (P99024 whole entry, the tested form may be a part): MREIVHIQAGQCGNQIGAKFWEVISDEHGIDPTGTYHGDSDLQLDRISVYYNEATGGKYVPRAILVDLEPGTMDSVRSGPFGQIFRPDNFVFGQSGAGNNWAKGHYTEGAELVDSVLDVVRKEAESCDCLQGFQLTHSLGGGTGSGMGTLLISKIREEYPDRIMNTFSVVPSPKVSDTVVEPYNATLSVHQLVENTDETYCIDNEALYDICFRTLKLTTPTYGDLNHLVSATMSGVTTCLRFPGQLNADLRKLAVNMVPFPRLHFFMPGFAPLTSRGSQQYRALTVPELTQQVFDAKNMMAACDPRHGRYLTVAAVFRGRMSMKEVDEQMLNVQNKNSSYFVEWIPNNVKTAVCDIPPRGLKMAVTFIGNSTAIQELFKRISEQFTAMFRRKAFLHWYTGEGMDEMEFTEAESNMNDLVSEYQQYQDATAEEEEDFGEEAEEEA

Cc1ccc(Cl)cc1N1CCN(C(=O)c2cc(Cl)cc([N+](=O)[O-])c2)CC1
IC50 [1]: 4.87 µM

O=C(c1ccc(Cl)cc1)N1CCN(c2ccccc2)CC1
Activity (319N1 [2]): inactive

COc1cccc(N2CCN(C(=O)c3ccc(Cl)c([N+](=O)[O-])c3)CC2)c1
IC50 [1]: 1.56 µM
beta-tubulin binding (probe competition, active/inactive) (518T2 [3]): Active

Cc1ccc(Cl)cc1N1CCN(C(=O)c2ccc(I)c([N+](=O)[O-])c2)CC1
beta-tubulin binding (probe competition, active/inactive) (518T2 [3]): Active

N#Cc1cccc(N2CCN(C(=O)c3ccc(Cl)c([N+](=O)[O-])c3)CC2)c1
IC50 [1]: 0.593 µM

Cc1ccc(Cl)cc1N1CCN(C(=O)c2ccc(OC(F)(F)F)c([N+](=O)[O-])c2)CC1
IC50 [1]: 0.02 µM

COc1ccc(N2CCN(C(=O)c3ccc(Cl)c([N+](=O)[O-])c3)CC2)cc1
IC50 [1]: 40.3 µM

O=C(c1ccc(Cl)c([N+](=O)[O-])c1)N1CCN(c2cccc(Cl)c2)CC1
IC50 [1]: 0.694 µM

Cc1ccc(Cl)cc1N1CCN(C(=O)c2ccc([N+](=O)[O-])c(Cl)c2)CC1
IC50 [1]: 4.68 µM

C#CCOc1cccc(N2CCN(C(=O)c3ccc(C)c([N+](=O)[O-])c3)CC2)c1
IC50 [1]: 13 µM
Activity (518T2 [4]): inactive
Activity (518T2 [5]): inactive

O=C(c1ccc(Cl)c([N+](=O)[O-])c1)N1CCN(c2cc(Cl)ccc2Cl)CC1
IC50 [1]: 0.458 µM

O=C(c1ccc(Cl)c([N+](=O)[O-])c1)N1CCN(c2ccc(F)cc2)CC1
IC50 [1]: 21.1 µM

O=C(c1ccc(Cl)c([N+](=O)[O-])c1)N1CCN(c2cccc(Br)c2)CC1
IC50 [1]: 0.866 µM
beta-tubulin binding (probe competition, active/inactive) (518T2 [3]): Active

COC(=O)c1c(C)oc2ccc(NS(=O)(=O)c3ccc(Cl)c([N+](=O)[O-])c3)cc12
IC50 [1]: 2.8 µM
inhibition (518T2 [6]): Dose-dependent effect
IC50 [7]: 7.57 µM

Cc1ccc(C)c(N2CCN(C(=O)c3ccc(Cl)c([N+](=O)[O-])c3)CC2)c1
IC50 [1]: 1.04 µM

O=C(c1ccc(Cl)c([N+](=O)[O-])c1)N1CCN(c2ccccc2F)CC1
IC50 [1]: 7.94 µM

C#CCOc1cccc(N2CCN(C(=O)c3ccc(Cl)c([N+](=O)[O-])c3)CC2)c1
IC50 [1]: 1.19 µM
Activity (518T2 [4]): Active
Activity (518T2 [5]): Active
Activity [8]: Active
Activity [9]: Active

Cc1ccc(Cl)cc1N1CCN(C(=O)c2cccc([N+](=O)[O-])c2Cl)CC1
IC50 [1]: 12.4 µM

COc1cc2c(c(OC)c1OC)-c1ccc(OC)c(=O)cc1[C@@H](NC(C)=O)CC2
inhibition (518T2 [6]): Dose-dependent effect
Activity (518T2 [10]): Active

CC[C@]1(O)C[C@H]2CN(CCc3c([nH]c4ccccc34)[C@@](C(=O)OC)(c3cc4c(cc3OC)N(C=O)[C@H]3[C@@](O)(C(=O)OC)[C@H](OC(C)=O)[C@]5(CC)C=CCN6CC[C@]43[C@@H]65)C2)C1
beta-tubulin binding (probe competition, active/inactive) (518T2 [3]): inactive

Cc1cccc(N2CCN(C(=O)c3ccc(Cl)c([N+](=O)[O-])c3)CC2)c1
IC50 [1]: 1.42 µM
beta-tubulin binding (probe competition, active/inactive) (518T2 [3]): Active

COc1cc(OC)cc(N2CCN(C(=O)c3ccc(C=O)c([N+](=O)[O-])c3)CC2)c1
IC50 [1]: 0.127 µM
Activity [11]: Dose-dependent effect
Activity [12]: 0.67 um/min
Activity [13]: 0.31 um/min
Activity (Bos taurus [14]): Active

O=C(c1ccc(Cl)c([N+](=O)[O-])c1)N1CCN(c2ccc(F)cc2F)CC1
IC50 [1]: 24.7 µM

Cc1ccc(Cl)cc1N1CCN(C(=O)c2ccc(Br)c([N+](=O)[O-])c2)CC1
IC50 [1]: 0.055 µM
beta-tubulin binding (probe competition, active/inactive) (518T2 [3]): Active
Activity (518T2 [10]): Active
Activity (Bos taurus [15]): 80%
Activity [16]: inactive
inhibition (518T2 [17]): inactive

Cc1ccc(N2CCN(C(=O)c3ccc(Cl)c([N+](=O)[O-])c3)CC2)c(C)c1
IC50 [1]: 6.99 µM

Cc1ccc(Cl)cc1N1CCN(C(=O)c2ccc(F)c([N+](=O)[O-])c2)CC1
beta-tubulin binding (probe competition, active/inactive) (518T2 [3]): Active

O=C(c1ccc(Cl)c([N+](=O)[O-])c1)N1CCN(c2ccccc2Cl)CC1
IC50 [1]: 2.95 µM
beta-tubulin binding (probe competition, active/inactive) (518T2 [3]): Active

O=C(c1cccc([N+](=O)[O-])c1)N1CCN(c2ccccc2)CC1
Activity (319N1 [2]): inactive

COc1cc([C@@H]2c3cc4c(cc3[C@@H](O[C@@H]3O[C@@H]5CO[C@@H](C)O[C@H]5[C@H](O)[C@H]3O)[C@H]3COC(=O)[C@H]23)OCO4)cc(OC)c1O
Activity (319N1 [18]): Active
Activity (319N1 [19]): Active
Activity (319N1 [20]): Active
Activity (319N1 [21]): Active
Activity (319N1 [22]): Active
Activity (319N1 [23]): Active

Cc1ccc(Cl)cc1N1CCN(C(=O)c2ccc(Cl)c([N+](=O)[O-])c2)CC1
beta-tubulin binding (probe competition, active/inactive) (518T2 [3]): Active
IC50 [7]: 1.48 µM

Cc1ccc(Cl)cc1N1CCN(C(=O)c2ccc(Cl)cc2[N+](=O)[O-])CC1
IC50 [1]: 17 µM
